The nature of series [1]: Growth inhibition of pig LLC-PK1 cells by Alamar Blue assay. It is filed as cell-based, Sus scrofa. The procedure, abridged: (§1)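 Cell viability was read with AlamarBlue dye in 96-well format and GI50 values derived, to assess P-gp effects. Cells were P-gp-expressing NCI/ADR-Res ovarian cancer cells and L-MDR1 porcine epithelial cells, each with its non-expressing parent line. P-gp expression was confirmed by Western blot with β-actin as loading control. Resistance is the GI50 in the P-gp line over the GI50 in the parent line.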

In the next series the test system is OVCAR-8. Briefly: Resistance factor, ratio of GI50 for P-gp expressing NCI-ADR-RES cells to GI50 for human OVCAR8 cells. It is filed as functional. The procedure, abridged: as §1
Series [2] concerns PC-3. Briefly: Induction of beta tubulin stabilization in human PC3 cells at 10 nM after 24 hrs by DAPI-staining based immunofluorescence assay. It is filed as cell-based. The gist of the method:
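PC3 cells were treated for 24 hours with the test agent at 1, 10 or 100 nM, or with 10 nM docetaxel or vinblastine as stabilizing and destabilizing references. Cells were immunostained for beta-tubulin (green) with DAPI nuclear counterstain (blue) and the microtubule staining pattern imaged.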

The test system of series [3] is PC-3. Description: Growth inhibition of human PC3 cells after 72 hrs by Alamar Blue assay. Format: functional. To be noted: PC-3, 72 h. The gist of the method: (§2)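 PC3 prostate cancer cells and docetaxel-resistant PC3-DR cells were exposed to drug for 72 hours in 96-well format. Viability was read with AlamarBlue dye and GI50 derived. Resistance is the GI50 in PC3-DR over the GI50 in parental PC3.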

Series [4] relates to PC-3. Description: Resistance factor, ratio of GI50 for P-gp expressing docetaxel-resistant human PC3 cells to GI50 for human PC3 cells. Format: functional. The gist of the method: as §2
Series [5] in a line: Growth inhibition of P-gp expressing human NCI-ADR-RES cells by Alamar Blue assay. It is filed as functional. The gist of the method:
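72-h cytotoxicity in 96-well plates with AlamarBlue viability dye, giving GI50. Line 1 uses docetaxel-resistant PC3 prostate cells (PC3-DR), and line 2 uses NCI/ADR-Res ovarian cells. P-gp expression in both was confirmed by Western blot, with β-actin as the loading control.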

Series [6] relates to PC-3. Briefly: cells. Particulars: Homo sapiens, PC-3, 72 h.
The test system of series [7] is LLC-PK1. Description: Growth inhibition of pig LLC-PK1 cells expressing MDR1 by Alamar Blue assay. Format: functional. To be noted: Sus scrofa. The gist of the method:
(§3)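 Porcine epithelial L-MDR1 (P-gp expressing) cells and their non-expressing parent line were exposed to compound for 72 h. Viability was read with AlamarBlue dye and GI50 derived. P-gp expression was verified by Western blot with β-actin as loading control. The resistance ratio compares GI50 in MDR1 versus parent cells.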

Series [8] can be described thus: Growth inhibition of human OVCAR8 cells by Alamar Blue assay. Format: functional. Particulars: OVCAR-8. The gist of the method: as §1
In series [9] the test system is LLC-PK1. Briefly: Resistance factor, ratio of GI50 for pig LLC-PK1 cells expressing MDR1 to GI50 for pig LLC-PK1 cells. On the set-up: species or system Sus scrofa. The gist of the method:
as §3

Molecules are shown by their SMILES. Activity calls are given as the source filed them. The calls are words filed in the database; no cut-off is given here.

Take `CC(=O)O[C@@]12CO[C@@H]1C[C@H](O)[C@@]1(C)C(=O)[C@H](O)C3=C(C)[C@@H](OC(=O)[C@H](O)[C@@H](NC(=O)OC(C)(C)C)c4ccccc4)C[C@@](O)([C@@H](OC(=O)c4ccccc4)[C@H]21)C3(C)C.O.O.O` [DOCETAXEL]: the GI50 in series [1] turned out to be 0.00017 µM; in the series on PC-3 [3] it was 0.0025 µM; in series [5] it was 0.196 µM; in the series with PC-3 [6], 0.054 µM; in the series with LLC-PK1 [7], 0.107 µM; in [8] it was 0.0005 µM. Moreover, the RatioGI50 in the series with OVCAR-8 is on record as 392; in the series with PC-3 [4], 22; in the series with LLC-PK1 [9], 627. Also, in the series with PC-3 [2], the result was Active.

The values above are taken from ChEMBL document CHEMBL3217724, “Synthesis and evaluation of a series of benzothiophene acrylonitrile analogs as anticancer agents” (Medchemcomm, 2013).
